Measurements gathered from unrelated publications.
Protocols differ between the studies behind these lines.
Target: Serine/threonine-protein kinase ICK (CILK1, Homo sapiens, UniProt Q9UPZ9)
Sequence (Q9UPZ9 1-632, as in one of the studies): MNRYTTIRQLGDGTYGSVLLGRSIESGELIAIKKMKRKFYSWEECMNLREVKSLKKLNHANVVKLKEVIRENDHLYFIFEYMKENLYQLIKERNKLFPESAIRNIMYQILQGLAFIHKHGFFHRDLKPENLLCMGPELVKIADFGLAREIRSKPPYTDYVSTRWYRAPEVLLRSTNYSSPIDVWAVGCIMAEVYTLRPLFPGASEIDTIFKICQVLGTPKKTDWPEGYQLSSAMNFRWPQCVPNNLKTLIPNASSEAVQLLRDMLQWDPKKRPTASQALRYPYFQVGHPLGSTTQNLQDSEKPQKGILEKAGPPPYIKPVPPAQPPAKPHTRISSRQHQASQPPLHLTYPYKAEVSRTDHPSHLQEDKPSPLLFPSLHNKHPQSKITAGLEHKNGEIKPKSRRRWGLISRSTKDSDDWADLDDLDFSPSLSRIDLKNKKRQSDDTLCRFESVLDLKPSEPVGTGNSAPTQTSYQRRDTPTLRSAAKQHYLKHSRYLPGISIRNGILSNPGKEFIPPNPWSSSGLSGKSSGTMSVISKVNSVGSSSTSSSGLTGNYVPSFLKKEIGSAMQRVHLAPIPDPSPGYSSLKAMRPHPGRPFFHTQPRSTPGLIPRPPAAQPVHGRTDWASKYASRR

SMILES | effect on | technique | concentration | remaining binding
CNC(=O)[C@@H]1CC[C@@H](n2c(-c3ccc4cnccc4c3)nc3ccc(C(=O)NCc4cccc(C(N)=O)c4)cc32)C1 | binding | competition with immobilised ligand | 1 µM | 100%
CCOCCn1cc(C(=O)Nc2ccc(-n3nc(-c4cccnc4)cc3C(F)(F)F)cn2)ccc1=O | cell-free assay | competition with immobilised ligand | 1 µM | 99%
COc1ncc2cc3ccccc3nc2c1C#N | binding | competition with immobilised ligand | 5 µM | 90%
CN(c1nccc(-c2cnn3ncccc23)n1)C1CC1 | binding |  | 1 µM | 100%
c1cncc(-c2cccc(Nc3nccc(NC4CCCCC4)n3)c2)c1 | binding | competition with immobilised ligand | 10 µM | 50%
C=CC(=O)N1CCC(C(=O)NCC(=O)N2CCN(c3nc(-c4cnc(N)nc4C(F)F)nc(N4CCOCC4)n3)CC2)CC1 | binding | competition with immobilised ligand | 1 µM | 95%
COc1cnc(Nc2cccc(S(N)(=O)=O)c2)nc1N1CCN(c2ccccc2)CC1 | binding | competition with immobilised ligand | 1 µM | 72%
C[C@@H]1CCN(c2nccc(-c3cnn4ncccc34)n2)C1 | binding |  | 1 µM | 58%
COc1cccc(CNC(=O)c2nc3scc(COCc4ccc(C(=O)O)cc4)c3c(=O)[nH]2)c1 | cell-free assay | competition with immobilised ligand | 1 µM | 66.1%
O=C(c1ccc(Nc2ncc(Cl)c(-c3cc4ccccc4s3)n2)cc1)N1CCC(N2CCCC2)CC1 | binding | competition with immobilised ligand | 1 µM | 57%
O=C(Nc1cccnn1)N1CCC(=Cc2cccc(Oc3ccc(C(F)(F)F)cn3)c2)CC1 | cell-free assay | competition with immobilised ligand | 1 µM | 91%
O=C(NCC1CCOCC1)c1n[nH]cc1NC(=O)c1c(F)cccc1F | binding | competition with immobilised ligand | 1 µM | 5.7%
CS(=O)(=O)NCC[C@H](NC(=O)c1cncc2c1cnn2-c1ccc(F)cc1)c1ccnc(S(C)(=O)=O)c1 | binding | competition with immobilised ligand | 1 µM | 100%
CN(C)c1ncc(F)c(-c2cnn3ncccc23)n1 | binding |  | 1 µM | 89%
O=C(NCCCN1CCOCC1)c1ccc(Nc2nccc(-c3cc4ccccc4s3)n2)cc1 | binding | competition with immobilised ligand | 1 µM | 64%
Cc1cnn2ncc(-c3ccnc(N(C)C)n3)c2c1 | binding |  | 1 µM | 82%
O=C(NCCCN1CCOCC1)c1ccc(Nc2ncc(Cl)c(-c3ccc(Cl)s3)n2)cc1 | binding | competition with immobilised ligand | 1 µM | 62%
O=C(Nc1cccnn1)N1CC(C/C=C/c2cncc(Oc3ccc(C(F)(F)F)cn3)n2)C1 | cell-free assay | competition with immobilised ligand | 1 µM | 80%
COc1ccnn2ncc(-c3ccnc(N(C)C)n3)c12 | binding |  | 1 µM | 74%
Nc1cnc(N2CCc3cc(S(=O)(=O)Nc4c(F)cc(Cl)cc4F)cc(N4CCCC4=O)c32)nc1 | cell-free assay | competition with immobilised ligand | 1 µM | 80%
CN(CCCC(F)(F)F)c1nccc(-c2cnn3ncccc23)n1 | binding |  | 1 µM | 100%
